Reference: ChEMBL document CHEMBL4270578, “Synthesis and cytotoxic studies of novel 5-phenylisatin derivatives and their anti-migration and anti-angiogenic evaluation” (Eur J Med Chem, 2018)
Active and inactive are the calls of the source. The calls are words filed in the database; no cut-off is given here.

How the values were obtained:
K562 [1] = experiment: Induction of apoptosis in human K562 cells assessed as necrotic cells at 300 nM after 12 hrs by Annexin V-FITC/propidium iodide staining-based flow cytometric analysis (reference value: 0%); assay type: functional
K562 [2] = experiment: Induction of apoptosis in human K562 cells assessed as necrotic cells at 300 nM after 6 hrs by Annexin V-FITC/propidium iodide staining-based flow cytometric analysis (reference value: 0%); assay type: functional
K562 [3] = experiment: Induction of apoptosis in human K562 cells assessed as viable cells at 300 nM after 24 hrs by Annexin V-FITC/propidium iodide staining-based flow cytometric analysis (reference value: 95.6%); assay type: functional; conditions: K562, 24 h, read-out: Activity
K562 [4] = experiment: Induction of apoptosis in human K562 cells assessed as viable cells at 30 nM after 12 hrs by Annexin V-FITC/propidium iodide staining-based flow cytometric analysis (reference value: 95.8%); assay type: functional; conditions: K562, 12 h, read-out: Activity
K562 [5] = experiment: Induction of apoptosis in human K562 cells assessed as viable cells at 30 nM after 48 hrs by Annexin V-FITC/propidium iodide staining-based flow cytometric analysis (reference value: 95.8%); assay type: functional; conditions: K562, 48 h, read-out: Activity
K562 [6] = experiment: Induction of morphological changes in human K562 cells assessed as cell blebbing at 30 nM after 24 hrs; assay type: functional, cell-based
How it was run: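 K562 cells kept in RPMI-1640 with 10% FBS, 2.05 mM glutamine and penicillin/streptomycin at 37 °C, 5% CO2. Exposed to 30 nM drug alongside DMSO-treated controls. Cell morphology examined by microscopy.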

K562 [7] = experiment: Induction of apoptosis in human K562 cells assessed as late apoptotic cells at 300 nM after 12 hrs by Annexin V-FITC/propidium iodide staining-based flow cytometric analysis (reference value: 2.1%); assay type: functional
K562 [8] = experiment: Induction of apoptosis in human K562 cells assessed as viable cells at 300 nM after 6 hrs by Annexin V-FITC/propidium iodide staining-based flow cytometric analysis (reference value: 95.6%); assay type: functional; conditions: K562, 6 h, read-out: Activity
K562 [9] = experiment: Induction of apoptosis in human K562 cells assessed as early apoptotic cells at 30 nM after 12 hrs by Annexin V-FITC/propidium iodide staining-based flow cytometric analysis (reference value: 1.9%); assay type: functional
K562 [10] = experiment: Induction of apoptosis in human K562 cells assessed as viable cells at 300 nM after 12 hrs by Annexin V-FITC/propidium iodide staining-based flow cytometric analysis (reference value: 95.6%); assay type: functional; conditions: K562, 12 h, read-out: Activity
K562 [11] = experiment: Antiproliferative activity against human K562 cells after 48 hrs by MTT assay; assay type: functional, cell-based; conditions: K562, 48 h
How it was run: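 MTT assay on K562 cells (RPMI-1640, 10% FBS) plated at 5 × 10^4 cells/ml for 2 h, then exposed to 10–100,000 nM compound for 48 h. MTT (5 mg/mL stock) added for 4 h before absorbance read. Viability normalized to DMSO controls (100%); IC50 from nonlinear regression, three independent assays.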

K562 [12] = experiment: Induction of apoptosis in human K562 cells assessed as late apoptotic cells at 30 nM after 6 hrs by Annexin V-FITC/propidium iodide staining-based flow cytometric analysis (reference value: 2.2%); assay type: functional

Question: How did the Activity (K562 [1]) turn out when `COc1ccc(CN2C(=O)C(=O)c3cc(-c4ccc(OC)cc4)ccc32)cc1` was run?
Answer: Its Activity is 0.4%.

Question: What about the Activity (K562 [2]) of the same compound?
Answer: The Activity was 0.2%.

Question: And the viability at 0.3 µM (K562 [3])?
Answer: Its viability at 0.3 µM is 82.6%.

Question: What about the viability at 0.03 µM (K562 [4]) of the same compound?
Answer: The viability at 0.03 µM was 92.8%.

Question: What about the viability at 0.03 µM (K562 [5]) of the same compound?
Answer: The viability at 0.03 µM was 55.6%.

Question: And the Activity (K562 [6])?
Answer: The Activity was “Active”.

Question: And the Activity (K562 [7])?
Answer: The Activity was 5.9%.

Question: And the viability at 0.3 µM (K562 [8])?
Answer: The viability at 0.3 µM was 93.6%.

Question: What about the Activity (K562 [9]) of the same compound?
Answer: Its Activity is 3.1%.

Question: What about the viability at 0.3 µM (K562 [10]) of the same compound?
Answer: Its viability at 0.3 µM is 88.1%.

Question: What about the IC50 (K562 [11]) of the same compound?
Answer: Its IC50 is 30 nM.

Question: And the Activity (K562 [12])?
Answer: The Activity was 3.3%.
